Experiments:
MCF7 = test: Cytotoxicity against human MCF7 cells after 48 hrs by PrestoBlue cell viability assay; assay type: functional, cell-based; details: MCF7, 48 h
Outline: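 MCF-7 cells grown in DMEM with 10% FBS, 2 mM L-glutamine, penicillin and streptomycin, 37 °C, 5% CO2. Seeded for exponential growth, then after 24 h switched to medium containing compound or DMSO vehicle (0.1% or 1.0% v/v). Viability read by PrestoBlue fluorescence after 48 h, as % of vehicle control. Six replicates, at least three independent experiments, means ± SE.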

[1] = Antioxidant activity assessed as DPPH scavenging activity after 30 mins by spectrophotometry; assay type: physicochemical; details: 0.5 h; read-out: ED50 (the source's name)
Outline: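 Samples prepared in double-distilled methanol at 320, 160, 80, 40, 20, 10, 5 and 2.5 μg/mL. 1.0 mL added to 2.0 mL of 76 μM DPPH in methanol, held 30 min at room temperature, remaining DPPH read at 517 nm. Control was methanol plus DPPH; quercetin served as positive control. EC50 (50% absorbance decrease) obtained from a plot of % scavenged versus initial concentration.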

[2] = Activity index, ratio of compound ED50 to quercetin ED50 for antioxidant activity assessed as DPPH scavenging activity after 30 mins by spectrophotometry

| EC50 [1] [µM] | Compound | IC50 (MCF7) [µM] | Ratio ED50 [2] |
| --- | --- | --- | --- |
|  | CC(C)(O)/C=C/CC1(C)C=Cc2c(O)c(C(=O)/C=C/c3ccccc3O)cc(O)c2O1 (stereo not given) | > 236 |  |
|  | C=C(C)C(O)CCC1(C)C=Cc2c(O)c(C(=O)/C=C/c3ccccc3O)cc(O)c2O1 (mixture of isomers) | > 236 |  |
|  | Cc1cc(O)c2c(c1)C(=O)c1cc(O)cc(O)c1C2=O [EMODIN] | 317 |  |
| 8.9 | C=C(C)C(O)CCC1(C)C=Cc2c(O)c(C(=O)/C=C/c3c(O)cccc3O)cc(O)c2O1 (stereo not given) |  | 3.5 |
|  | CC(C)n1nc(C#Cc2ccncc2)c2c(N)ncnc21 | 5 |  |
|  | CC(C)(O)/C=C/CC1(C)C=Cc2c(O)c(C(=O)/C=C/c3cc(O)ccc3O)cc(O)c2O1 (stereo not given) | > 228 |  |
| 7.8 | CC(C)=CCCC1(C)C=Cc2c(O)c(C(=O)/C=C/c3c(O)cccc3O)cc(O)c2O1 (stereo not given) | > 237 | 3.1 |
| 4.4 | CC(C)=CCCC1(C)C=Cc2c(O)c(C(=O)/C=C/c3ccccc3O)cc(O)c2O1 (stereo not given) | 8.9 | 1.8 |
| 8.3 | C=C(C)C(O)CCC1(C)C=Cc2c(O)c(C(=O)/C=C/c3cc(O)ccc3O)cc(O)c2O1 (stereo not given) | 221 | 3.3 |
| 5.9 | CC(C)=CCCC1(C)C=Cc2c(O)c(C(=O)/C=C/c3cc(O)ccc3O)cc(O)c2O1 (stereo not given) | 7.6 | 2.4 |

| Compound | EC50 [1] [µM] | IC50 (MCF7) [µM] | Ratio ED50 [2] |
| --- | --- | --- | --- |
| O=c1c(O)c(-c2ccc(O)c(O)c2)oc2cc(O)cc(O)c12 [QUERCETIN] | 2.5 |  |  |

Reference: ChEMBL document CHEMBL3351232, “Flemingins G-O, cytotoxic and antioxidant constituents of the leaves of Flemingia grahamiana” (J Nat Prod, 2014)
